Our source for the Km values is ChEMBL document CHEMBL1138194, “Spatial conformation and topography of the tyrosine aromatic ring in substrate recognition by protein tyrosine kinases” (J Med Chem, 2006).

The test system of series [1] is CC(C)[C@H](NC(=O)[C@H](CCC(=O)O)NC(=O)[C@H](CCC(=O)O)NC(=O)[C@@]1(NC(=O)[C@H](CCC(=O)O)NC(=O)[C@H](CC(=O)O)NC(=O)[C@H](CC(=O)O)NC(=O)[C@@H](N)CCC(=O)O)Cc2ccc(O)cc2C1)C(=O)O. The series is described as follows: (§1) Affinity towards tyrosine kinase Syk. The method, boiled down:
(§2)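 Syk purified from rat spleen (1 unit = 1 pmol phosphate/min to polyGlu4Tyr at 0.1 mg/mL). Kinetic assays at 30 °C in 50 mM Tris/HCl pH 7.5, 5 mM MnCl2, 20 µM [γ33P]ATP, 10 units enzyme, varied peptide substrate. Stopped with 1 N HCl, heated to hydrolyse ATP, Pi removed as phosphomolybdic complex; aqueous phosphopeptide counted by scintillation; Km derived.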

Series [2] has as its system CC(C)[C@H](NC(=O)[C@H](CCC(=O)O)NC(=O)[C@H](CCC(=O)O)NC(=O)[C@H](Cc1cccc(O)c1)NC(=O)[C@H](CCC(=O)O)NC(=O)[C@H](CC(=O)O)NC(=O)[C@H](CC(=O)O)NC(=O)[C@@H](N)CCC(=O)O)C(=O)O. The description is as §1. The method, boiled down: as §2
Series [3] concerns CC(C)[C@H](NC(=O)[C@H](CCC(=O)O)NC(=O)[C@H](CCC(=O)O)NC(=O)[C@]1(NC(=O)[C@H](CCC(=O)O)NC(=O)[C@H](CC(=O)O)NC(=O)[C@H](CC(=O)O)NC(=O)[C@@H](N)CCC(=O)O)CCc2cc(O)ccc2C1)C(=O)O. Described as §1. The method, boiled down: as §2
The test system of series [4] is CC(C)[C@H](NC(=O)[C@H](CCC(=O)O)NC(=O)[C@H](CCC(=O)O)NC(=O)[C@@]1(NC(=O)[C@H](CCC(=O)O)NC(=O)[C@H](CC(=O)O)NC(=O)[C@H](CC(=O)O)NC(=O)[C@@H](N)CCC(=O)O)CCc2cc(O)ccc2C1)C(=O)O. Described as §1. In short, it runs like this: as §2
The test system of series [5] is CC(C)[C@H](NC(=O)[C@H](CCC(=O)O)NC(=O)[C@H](CCC(=O)O)NC(=O)[C@](C)(Cc1ccc(O)cc1)NC(=O)[C@H](CCC(=O)O)NC(=O)[C@H](CC(=O)O)NC(=O)[C@H](CC(=O)O)NC(=O)[C@@H](N)CCC(=O)O)C(=O)O. The description is as §1. In short, it runs like this:
as §2

Series [6] deals with CC(C)[C@H](NC(=O)[C@H](CCC(=O)O)NC(=O)[C@H](CCC(=O)O)NC(=O)[C@@H]1Cc2cc(O)ccc2CN1C(=O)[C@H](CCC(=O)O)NC(=O)[C@H](CC(=O)O)NC(=O)[C@H](CC(=O)O)NC(=O)[C@@H](N)CCC(=O)O)C(=O)O. The description is as §1. The method, boiled down: as §2
Series [7] relates to CC(C)[C@H](NC(=O)[C@H](CCC(=O)O)NC(=O)[C@H](CCC(=O)O)NC(=O)[C@H](NC(=O)[C@H](CCC(=O)O)NC(=O)[C@H](CC(=O)O)NC(=O)[C@H](CC(=O)O)NC(=O)[C@@H](N)CCC(=O)O)[C@@H](C)c1ccc(O)cc1)C(=O)O. The series is described as §1. In short, it runs like this: as §2
The test system of series [8] is CC(C)[C@H](NC(=O)[C@H](CCC(=O)O)NC(=O)[C@H](CCC(=O)O)NC(=O)[C@@H](NC(=O)[C@H](CCC(=O)O)NC(=O)[C@H](CC(=O)O)NC(=O)[C@H](CC(=O)O)NC(=O)[C@@H](N)CCC(=O)O)[C@@H](C)c1ccc(O)cc1)C(=O)O. The description is as §1. The method, boiled down:
as §2

Series [9] concerns CC(C)[C@H](NC(=O)[C@H](CCC(=O)O)NC(=O)[C@H](CCC(=O)O)NC(=O)[C@H](Cc1ccc(O)cc1)NC(=O)[C@H](CCC(=O)O)NC(=O)[C@H](CC(=O)O)NC(=O)[C@H](CC(=O)O)NC(=O)[C@@H](N)CCC(=O)O)C(=O)O. The series is described as §1. The method, boiled down: as §2
In series [10] the test system is CC(C)[C@H](NC(=O)[C@H](CCC(=O)O)NC(=O)[C@H](CCC(=O)O)NC(=O)[C@H]1Cc2cc(O)ccc2CN1C(=O)[C@H](CCC(=O)O)NC(=O)[C@H](CC(=O)O)NC(=O)[C@H](CC(=O)O)NC(=O)[C@@H](N)CCC(=O)O)C(=O)O. Described as §1. In short, it runs like this:
as §2

For series [11], the system named is CC(C)[C@H](NC(=O)[C@H](CCC(=O)O)NC(=O)[C@H](CCC(=O)O)NC(=O)[C@]1(NC(=O)[C@H](CCC(=O)O)NC(=O)[C@H](CC(=O)O)NC(=O)[C@H](CC(=O)O)NC(=O)[C@@H](N)CCC(=O)O)Cc2ccc(O)cc2C1)C(=O)O. The description is as §1. In short, it runs like this:
as §2

On to “Tyrosine-protein kinase SYK (Homo sapiens) (from UniProt P43405)”, for which the Michaelis-Menten constant (Km) (commonly the concentration of substrate that gives half-maximal velocity) in series [1] is 146 µM; in [2] it was 5.5 µM; in series [3], 98 µM; in series [4], 3.6 µM; in series [5], 87.7 µM; in [6] it was 124 µM. The Michaelis-Menten constant (Km) in series [7] was 63.2 µM; in series [8], 6.5 µM; in series [9], 3.6 µM; in series [10] it was 136 µM; in [11], 17.3 µM.
